Converted amounts (≈) assume the structure as drawn. *1 amine or outer side, *2 acyl side, *3 side chain or, on linkers, in order; H or OH if unused. Where a SMILES comes first, the peptide text is derived from it. Bridges are numbered along the chain shown (N, C = ends). [ ]: non-standard residue; d: D form. The star is where a group is joined. Orn(4R-OH,5R-OH) = O=C([C@H](C[C@@H](O)[C@@H](O)N[*:3])N[*:1])[*:2]; hTyr(3S-OH,4S-OH) = N[C@H](C(=O)O)[C@H](O)[C@@H](O)c1ccc(O)cc1; Gln(3R-OH) = NC(=O)C[C@@H](O)[C@H](N)C(=O)O; Orn(3R-OH) = NCC[C@@H](O)[C@H](N)C(=O)O; Pro(3S-OH) = O=C(O)[C@H]1NCC[C@@H]1O; Hyp = O=C(O)[C@@H]1C[C@@H](O)CN1; X1 = CCC(C)CC(C)CCCCCCCCC(=O)*
Columns and labels:
Assay type in all cases: functional
Rattus norvegicus = experiment: In vivo minimum dose administered subcutaneously b.i.d. which decreases the lung cyst count by 90% using PCP model in dexamethasone-immunosuppressed rats
Outline: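 Acute Pneumocystis carinii pneumonia model in dexamethasone-immunosuppressed Sprague-Dawley rats dosed sc twice daily for 4 days. Lung cyst counts are compared with untreated controls, and ED90 is the lowest dose giving a 90% reduction.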

Mus musculus [1] = experiment: In vivo dose administered ip bid on days 0-4 which increases the 28-day survival rate of Aspergillus fumigatus by 50%; conditions: 672 h
Outline: (§1)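 DBA/2 mice with disseminated A. fumigatus (MF5668) infection; compound given ip twice daily on days 0–4. Survival followed for 28 days; ED50 taken as the dose that raises the 28-day survival rate by 50%.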

Candida albicans [2] = experiment: In vitro concentration causing 50% inhibition of beta-(1,3)-D-glucan synthesis in a Candida albicans (MY 1208) membrane assay
Candida tropicalis = experiment: In vitro minimum fungicidal concentration (MFC) against Candida tropicalis (MY 1012)
Outline: (§2)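 Whole-cell broth microdilution assay against reference and clinical Candida isolates; the MFC is the median of at least four duplicate determinations.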

Candida albicans [3] = experiment: In vitro minimum fungicidal concentration (MFC) against Candida albicans (MY 1055); outline: as §2
Candida parapsilosis = experiment: In vitro minimum fungicidal concentration (MFC) against Candida parapsilosis (MY 1010); conditions: Lodderomyces parapsilosis; outline: as §2
Candida albicans [4] = experiment: In vitro minimum fungicidal concentration (MFC) against Candida albicans (MY 1208); conditions: in the assay text read “MY 1028” for “MY 1208”; outline: as §2
Kluyveromyces marxianus = experiment: In vitro minimum fungicidal concentration (MFC) against Candida pseudotropicalis (MY 2099); outline: as §2
Mus musculus [5] = experiment: In vivo minimum dose administered intraperitoneally b.i.d. which decreases Candida albicans (MY 1055) colony forming units by 99.9% in target organ kidney assay
Outline: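 Target organ kidney assay in congenitally immunodeficient DBA/2 mice infected with C. albicans MY1055 and dosed ip twice daily. Kidney CFU/g is compared with untreated controls, and ED99.9 is the lowest dose giving a 99.9% reduction.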

Mus musculus [6] = experiment: In vivo dose administered intraperitoneally bid on days 0-4 which increases the 28-day survival rate of Aspergillus fumigatus by 50%; conditions: ip, 672 h; outline: as §1

`CCC(C)CC(C)CCCCCCCCC(=O)N[C@H]1C[C@@H](O)[C@@H](OCCN)NC(=O)[C@@H]2[C@@H](O)CCN2C(=O)[C@H]([C@H](O)CC(N)=O)NC(=O)[C@H]([C@H](O)[C@@H](O)c2ccc(O)cc2)NC(=O)[C@@H]2C[C@@H](O)CN2C(=O)[C@H]([C@@H](C)O)NC1=O` (stereo not given in full) showed an ED90 (Rattus norvegicus) of 0.037 mg/kg, an ED50 (Mus musculus [1]) of 0.06 mg/kg and an IC50 (Candida albicans [2]) of 11 nM. It also gave an MFC (Candida tropicalis) of 0.25 µg/mL (≈ 0.226 µM), an MFC (Candida albicans [3]) of 0.125 µg/mL (≈ 0.113 µM) and an MFC (Candida parapsilosis) of 1 µg/mL (≈ 0.902 µM). It also gave an MFC (Candida albicans [4]) of 0.125 µg/mL (≈ 0.113 µM), an MFC (Kluyveromyces marxianus) of 1 µg/mL (≈ 0.902 µM) and an ED99.9 (Mus musculus [5]) of 0.78 mg/kg.

Work on `CCC(C)CC(C)CCCCCCCCC(=O)N[C@H]1C[C@@H](O)[C@@H](O)NC(=O)[C@@H]2[C@@H](O)CCN2C(=O)[C@H]([C@H](O)CCN)NC(=O)[C@H]([C@H](O)[C@@H](O)c2ccc(O)cc2)NC(=O)[C@@H]2C[C@@H](O)CN2C(=O)[C@H]([C@@H](C)O)NC1=O` (stereo partly drawn) (X1-[Orn(4R-OH,5R-OH)]T[Hyp][hTyr(3S-OH,4S-OH)][Orn(3R-OH)][Pro(3S-OH)]; lactam 1-C) yielded an ED90 (Rattus norvegicus) of 0.037 mg/kg, an ED50 (Mus musculus [1]) of over 20 mg/kg and an IC50 (Candida albicans [2]) of 10 nM. It also gave an MFC (Candida tropicalis) of under 0.06 µg/mL, an MFC (Candida albicans [3]) of under 0.06 µg/mL and an MFC (Candida parapsilosis) of 0.125 µg/mL (≈ 0.119 µM). For the same molecule, the MFC (Candida albicans [4]) was under 0.06 µg/mL, the MFC (Kluyveromyces marxianus) was 0.125 µg/mL (≈ 0.119 µM) and the ED99.9 (Mus musculus [5]) was 0.375 mg/kg.

In the case of `CCC(C)CC(C)CCCCCCCCC(=O)N[C@H]1C[C@@H](O)[C@@H](O)NC(=O)[C@@H]2[C@@H](O)CCN2C(=O)[C@H]([C@H](O)CC(N)=O)NC(=O)[C@H]([C@H](O)[C@@H](O)c2ccc(O)cc2)NC(=O)[C@@H]2C[C@@H](O)CN2C(=O)[C@H]([C@@H](C)O)NC1=O` (stereo partly drawn) (X1-[Orn(4R-OH,5R-OH)]T[Hyp][hTyr(3S-OH,4S-OH)][Gln(3R-OH)][Pro(3S-OH)]; lactam 1-C), the ED50 (Mus musculus [6]) is reported as over 20 mg/kg, the ED90 (Rattus norvegicus) is reported as 0.15 mg/kg and the MFC (Candida tropicalis) is reported as 0.125 µg/mL (≈ 0.117 µM). It also gave an MFC (Candida albicans [3]) of 0.5 µg/mL (≈ 0.469 µM), an MFC (Candida parapsilosis) of 2 µg/mL (≈ 1.88 µM) and an MFC (Candida albicans [4]) of 0.25 µg/mL (≈ 0.235 µM). The MFC (Kluyveromyces marxianus) was 1 µg/mL (≈ 0.939 µM) and the ED99.9 (Mus musculus [5]) was 6 mg/kg.

Work on `CCC(C)CC(C)CCCCCCCCC(=O)N[C@H]1C[C@@H](O)[C@@H](OCCN)NC(=O)[C@@H]2[C@@H](O)CCN2C(=O)[C@H]([C@H](O)CCN)NC(=O)[C@H]([C@H](O)[C@@H](O)c2ccc(O)cc2)NC(=O)[C@@H]2C[C@@H](O)CN2C(=O)[C@H]([C@@H](C)O)NC1=O` (stereo not given in full) yielded an ED90 (Rattus norvegicus) of 0.019 mg/kg, an ED50 (Mus musculus [1]) of 0.03 mg/kg and an IC50 (Candida albicans [2]) of 1 nM. The MFC (Candida tropicalis) was under 0.06 µg/mL, the MFC (Candida albicans [3]) was 0.125 µg/mL (≈ 0.114 µM) and the MFC (Candida parapsilosis) was 0.125 µg/mL (≈ 0.114 µM). For the same molecule, the MFC (Candida albicans [4]) was under 0.06 µg/mL, the MFC (Kluyveromyces marxianus) was under 0.06 µg/mL and the ED99.9 (Mus musculus [5]) was 0.09 mg/kg.
